Screens: PubChem, The Scripps Research Institute Molecular Screening Center
Sampled rows, rich in hits. Any-hit rate of the full collection: about 1.8%.
M4 antag: blocks acetylcholine activation of human M4 receptor. CHO-hM4 cells, ACh EC80, Fluo-8 calcium fluorescence. P08173. inhibition, % at 3 µM. AID 624125. actives 0.73% (n = 360,000);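 active = inhibition above its plate's cutoff, the mean inhibition of sample wells plus 3 SD, cut at about 27% in these data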;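 also: 0% = acetylcholine EC80 with DMSO and 100% = DMSO without agonist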
Target sequence (P08173 whole entry, looked up): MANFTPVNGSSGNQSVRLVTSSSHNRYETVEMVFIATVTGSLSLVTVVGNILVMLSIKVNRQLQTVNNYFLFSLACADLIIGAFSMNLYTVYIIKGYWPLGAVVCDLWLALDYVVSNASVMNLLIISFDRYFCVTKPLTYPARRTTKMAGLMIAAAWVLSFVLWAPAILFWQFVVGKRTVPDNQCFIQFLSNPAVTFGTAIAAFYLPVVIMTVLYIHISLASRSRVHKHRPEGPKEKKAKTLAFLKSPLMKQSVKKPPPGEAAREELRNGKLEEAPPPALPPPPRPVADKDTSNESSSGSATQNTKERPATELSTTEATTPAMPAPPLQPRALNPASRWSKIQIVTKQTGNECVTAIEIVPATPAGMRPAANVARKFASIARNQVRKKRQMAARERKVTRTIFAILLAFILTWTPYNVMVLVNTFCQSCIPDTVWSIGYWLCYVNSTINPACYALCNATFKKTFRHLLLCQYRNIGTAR
CHRM5 agonist: CHRM5 agonism in calcium assay | P08912 | CHO-K1 hM5 cells, Fluo-8 calcium fluorescence; 0% DMSO wells, 100% maximal acetylcholine response | activation, % at 3 µM | actives 0.19% (n = 360,000) | AID 624037;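 active = activation above the run's mean over test compounds plus 3 SD, cut at about 23% in these data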;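 also: signal is peak over basal fluorescence ratio across the kinetic read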
CHRM5 PAM: CHRM5 positive allosteric modulation; P08912; CHO-K1 hM5, Fluo-8 calcium, ACh EC20 PAM; 0% = ACh EC20, 100% = ACh EC100; activation, % at 3 µM; actives 0.3% (n = 360,000); AID 624038;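 active = activation above the run cutoff, the mean activation of all test compounds plus 3 SD, cut at about 18% in these data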
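System – CHO-K1 hM5 cells · Compound – 3 µM, single dose · Incubation – compound preincubation 140 s before EC20 acetylcholine addition · Technique – Fluo-8 calcium fluorescence · Measure – Max/basal fluorescence ratio as % of EC20–EC100 ACh window · Benchmarks – low control EC20 acetylcholine (0%), high control EC100 acetylcholine (100%) · Replication – singlicate, one well per test compound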
CHRM4 agonist: CHRM4 agonism in calcium assay. AID 624127. P08173. actives 0.14% (n = 360,000). activation, % at 3 µM. CHO-K1 hM4/Gqi5, Fluo-8 calcium fluorescence; vehicle 0%, full acetylcholine response 100%;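 active = activation above the run mean over all test wells plus 3 SD, cut at about 32% in these data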;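 also: peak over basal fluorescence ratio per well then scaled between controls; 0% = DMSO wells and 100% = acetylcholine at EC100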
CHRM4 PAM: potentiates acetylcholine response at human M4 receptor; actives 0.4% (n = 360,000); CHO-K1 hM4/Gqi5, Fluo-8 calcium fluorescence, ACh EC20; 0% = ACh EC20, 100% = maximal ACh; AID 624126; P08173; activation, % at 3 µM;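 active = activation above its plate's cutoff, the mean activation of sample wells plus 3 SD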
M5 antag: antagonists of human muscarinic M5 receptor (CHRM5); P08912; CHO-hM5 cells, Fluo-8 calcium fluorescence, ACh EC80; inhibition, % at 3 µM; actives 0.59% (n = 360,000);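 active = inhibition above a per-plate cutoff, the mean of that plate's test compounds plus 3 SD, cut at about 27% in these data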;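 also: 0% = acetylcholine EC80 with DMSO and 100% = DMSO without agonist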
Starred values were filed as active, the others as inactive.

SMILES | M4 antag | CHRM5 agonist | CHRM5 PAM | CHRM4 agonist | CHRM4 PAM | M5 antag
CC1(C)Cc2cccc(OCC(=O)OCC(=O)NCc3ccccc3)c2O1 | 8 | -2 | -6 | 1 | -7 | 9
CCN(CC)CC(=O)NCC1(c2ccccc2)CCCC1 | 39* | -18 | 1 | 0 | -23 | 5
COCCN1C[C@@H](CO)O[C@@H](n2cnc3c(N4CCN(CCO)CC4)ncnc32)C1 | 2 | 1 | -3 | 0 | 2 | 16
CC(C)Cn1c(=O)c(C(=O)Nc2ccccc2S(N)(=O)=O)c(O)c2ccccc21 | 0 | 1 | 15 | 0 | 16 | -8
COc1ccc(C(N)c2csc(Nc3cc(Oc4ccccc4)ncn3)n2)cc1 (stereo not drawn) | 41* | 3 | -18 | 29 | -14 | 30*
O=C(NCc1ccccn1)/C(=C/c1ccco1)NC(=O)c1ccccc1 | -14 | 0 | 0 | 5 | 21* | -4
COc1ccc(NC(=O)C2CCCN(S(C)(=O)=O)C2)c(OC)c1 (stereo not drawn) | -18 | 9 | 19* | 1 | 1 | -11
COc1ccc(NC(=O)c2cc(-c3ccccn3)nc3ccccc23)c(OC)c1 | 8 | 1 | -23 | 15 | -10 | 27*
Cc1cc2c3c(c1)C(C)CC(C)(C)N3C(=O)C2=O (stereo not drawn) | -10 | 19 | -3 | 2 | -7 | 2
CN(C)CCNC(=O)C(c1ccccc1)c1ccccc1 | -4 | -20 | -8 | 1 | -5 | 11
CCN1CCN(CCNC(=O)c2ccc(/C=C3/Sc4ccccc4N(Cc4ccccc4C)C3=O)cc2)CC1 | 16 | -8 | -12 | 33* | -46 | 9
O=C(CNc1cccc(S(=O)(=O)N2CCCC2)c1)Nc1ccc(F)c(F)c1 | -17 | 6 | -10 | 14 | 20* | 10
O=C(O)/C=C/C(=O)Nc1ccc(S(=O)(=O)Nc2nccs2)cc1 | 1 | 0 | -1 | 0 | -3 | 4
Nc1nc(-c2ccc3c(c2)OCCO3)c(CC(=O)O)s1 | 3 | 0 | -4 | 3 | 0 | 1
CCOC(=O)c1ccc(NC(=S)N2CCSC2c2ccc(Br)cc2)cc1 (stereo not drawn) | 28* | 14 | 2 | 46* | -8 | 13
COC(=O)CCCCCCCCCC[N+]1(C)CCCCC1 | 31* | -9 | -3 | 0 | -14 | 3
O=[N+]([O-])c1ccc2c(c1)C(N1CCN(CCO)CC1)Cc1ccc(F)cc1S2 (stereo not drawn) | 17 | -3 | -8 | 14 | -12 | 1
O=[N+]([O-])c1ccc(N2CCN(C(=S)Nc3ccc(F)cc3)CC2)cc1 | 4 | 8 | -19 | 15 | -11 | 13
Cc1ccc(S(=O)(=O)NCCN2CCNC2=O)cc1 | -21 | 4 | 10 | 0 | 34* | -9
Cc1cccc(C)c1NC(=O)C(c1ccc(C(F)(F)F)cc1)n1c(=O)c(-c2ccccc2)nc2ccccc21 (stereo not drawn) | 0 | -2 | 11 | 3 | 4 | -9
Clc1ccc(-n2ncc3c(NCC4CCCO4)ncnc32)cc1 (stereo not drawn) | 37* | 4 | -2 | 2 | -16 | -5
O=S(=O)(c1ccc(Cl)c(Cl)c1)c1snnc1-c1ccccc1 | 40* | -8 | -17 | -2 | -19 | 11
O=C(CCNS(=O)(=O)c1ccccc1)NCC1CCCCC1 | 0 | 2 | -4 | 1 | 21* | 2
O=C1NC(=Nc2ccccc2Cl)S/C1=C\c1cc([N+](=O)[O-])ccc1O | -6 | 32* | -3 | 9 | -12 | 12
Cc1csc(SCC(=O)Nc2sc3c(c2C#N)CCC3)n1 | 4 | 0 | 5 | -1 | 4 | -3
SMILES | M4 antag | CHRM5 agonist | CHRM5 PAM | CHRM4 agonist | CHRM4 PAM | M5 antag
O=[N+]([O-])c1ccc(Sc2cccc[n+]2[O-])c2nonc12 | 64* | 17 | -14 | 6 | -42 | 41*
O=C(Nc1cccc(F)c1)Nc1cccc(Cl)c1 | 8 | 14 | -16 | 20 | -9 | 28*
O=C(c1cc(=O)[nH]c2ccccc12)N1CCN(c2ccc([N+](=O)[O-])cc2)CC1 | 2 | -2 | -2 | 7 | -19 | 5
CC1=NN(C(=S)Nc2ccccc2)C(C)(C)C1 | 2 | -3 | 19* | 0 | 2 | 10
O=C(Nc1cc(-c2ccccc2)[nH]n1)c1ccc(Cl)cc1 | 0 | 0 | 2 | 7 | 0 | 1
COc1cc(CNCCO)ccc1OCCc1ccccc1 | 29* | 5 | 5 | 8 | 20* | 23
OC(c1cccc(OCc2ccccc2)c1)c1nnc(-c2ccccc2)o1 (stereo not drawn) | 18 | 1 | -26 | 14 | -13 | 28*
O=C(CC1CC1)Nc1ccc2c(c1)[C@@H]1C[C@H](CC(=O)NC3CCCC3)O[C@@H](CO)[C@@H]1O2 | -21 | 2 | 2 | 0 | 8 | -3
O=C(Nc1ccc(NC(=O)c2ccccc2Cl)nc1)c1ccco1 | 4 | -3 | -3 | 4 | -4 | 7
C[C@@H]1CC=C[C@H]2[C@H]1C(=O)N(Cc1ccccc1)[C@H]2c1ccc2ccccc2c1 | -2 | 4 | 1 | 0 | -4 | 5
COc1ccccc1Oc1ncnc2c1cnn2-c1ccccc1 | -2 | -6 | -4 | 0 | -4 | 12
COc1ccc(CN(C)C(=O)c2ccc(Oc3ccccc3)cc2)cc1F | 6 | -4 | -5 | 1 | -3 | 11
Oc1ccc(Cl)cc1Cc1cc(Cl)ccc1O | 27* | 5 | -13 | 26 | -15 | 11
CCN(CC)CC(=O)N1c2ccccc2Sc2ccc(Cl)cc21 | 85* | -17 | -49 | 0 | -18 | 97*
Cc1c(P(=O)(c2ccccc2)c2ccccc2)c2ccccc2n1C | 5 | 2 | 2 | 0 | 2 | -10
CCCCCCCCCCCCCCCCCCNc1ccn(C2OC(COP(=O)(O)OCC3OC(n4cc(F)c(=O)[nH]c4=O)CC3O)C(O)C2O)c(=O)n1 (stereo not drawn) | 3 | 1 | -3 | 0 | -2 | 12
COCCCn1c(SCC(N)=O)nnc1-c1ccccc1 | 5 | 1 | -4 | 1 | 7 | 1
Nc1cc(S(=O)(=O)N2CCOCC2)ccc1Oc1cccc(Br)c1 | 5 | -4 | -13 | 9 | -6 | 11
